From ChEMBL document CHEMBL4024783, “Alkylated Piperazines and Piperazine-Azole Hybrids as Antifungal Agents” (J Med Chem, 2018)
Converted amounts (≈) assume the structure as drawn. The source made the active and inactive calls. The calls are words filed in the database; no cut-off is given here.

Assays:
Candida albicans [1] = assay: Antifungal activity against itraconazole and fluconazole susceptible Candida albicans ATCC MYA-2310 after 48 hrs by broth dilution method; type: functional; settings: Candida albicans, ATCC MYA-2310, 48 h
Aspergillus nidulans [2] = assay: Antifungal activity against Aspergillus nidulans ATCC 38163 after 48 hrs by broth dilution method; type: functional; settings: Aspergillus nidulans, ATCC 38163, 48 h
Summary of the method: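 A. nidulans run per CLSI M38-A2. PDA spores were filtered through glass wool and counted by hemocytometer. Test range 0.03–31.3 µg/mL in MOPS-buffered RPMI 1640 (pH 7.0), final 5 × 10^5 CFU/mL.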

Candida albicans [3] = assay: Antifungal activity against itraconazole and fluconazole resistant Candida albicans ATCC 90819 after 48 hrs by broth dilution method; type: functional; settings: Candida albicans, ATCC 90819, 48 h
Summary of the method: (§1)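 CLSI M27-A3 broth microdilution with minor modifications. Overnight YPD culture grown at 35 °C, 200 rpm, adjusted to OD600 0.12, diluted in RPMI 1640 buffered to pH 7.0 with 0.165 M MOPS to a final 1–2 × 10^3 CFU/mL. Test compounds at 0.015–31.3 µg/mL, 48 h at 35 °C, DMSO <1.25%. […] Triplicate.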

HEK293 = assay: Cytotoxicity against HEK293 cells at 7.8 ug/mL after 24 hrs by resazurin-based fluorescence assay; type: cell-based; settings: human, hek293, 24 h
Summary of the method: (§2)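 Cells grown in DMEM with 10% FBS at 37 °C, 5% CO2, and seeded at 10000 (HEK-293) or 3000 (BEAS-2B, A549) per well. After 16 h, exposed 24 h to 0.13–31 µg/mL final in medium with 0.1–0.4% DMSO. Resazurin added for 6–10 h; fluorescence read at 560/590 nm and survival normalized to DMSO control after background subtraction. Triton X-100 12.5% v/v positive control; duplicate.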

Candida albicans [4] = assay: Antifungal activity against itraconazole and fluconazole resistant Candida albicans ATCC MYA-1003 after 48 hrs by broth dilution method; type: functional; settings: Candida albicans, ATCC MYA-1003, 48 h; summary of the method: as §1
Candida albicans [5] = assay: Antifungal activity against itraconazole and fluconazole resistant Candida albicans ATCC MYA-1237 after 48 hrs by broth dilution method; type: functional; settings: Candida albicans, ATCC MYA-1237, 48 h; summary of the method: as §1
Candida albicans [6] = assay: Antifungal activity against itraconazole and fluconazole susceptible Candida albicans ATCC MYA-2876 after 48 hrs by broth dilution method; type: functional; settings: Candida albicans, ATCC MYA-2876, 48 h
Aspergillus flavus = assay: Antifungal activity against Aspergillus flavus ATCC MYA-3631 after 48 hrs by broth dilution method; type: functional; settings: ATCC MYA-3631, 48 h
Nakaseomyces glabratus [7] = assay: Antifungal activity against Candida glabrata ATCC 2001 after 48 hrs by broth dilution method; type: functional, CBS 138; settings: Nakaseomyces glabratus, CBS 138, 48 h
A549 [8] = assay: Cytotoxicity against human A549 cells up to 15.5 ug/mL after 24 hrs by resazurin-based fluorescence assay; type: cell-based; settings: a549, 24 h; summary of the method: as §2
Candida parapsilosis [9] = assay: Antifungal activity against Candida parapsilosis ATCC 22019 after 48 hrs by broth dilution method; type: functional; settings: Lodderomyces parapsilosis, ATCC 22019, 48 h
Pichia kudriavzevii = assay: Antifungal activity against Candida krusei ATCC 6258 after 48 hrs by broth dilution method; type: functional; settings: Pichia kudriavzevii, ATCC 6258, 48 h
Summary of the method: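 Yeasts tested per CLSI M27-A3 with minor changes. An overnight YPD culture (35 °C, 200 rpm) was adjusted to OD600 0.12 and diluted in MOPS-buffered RPMI 1640 (pH 7.0) to a final 1–2 × 10^3 CFU/mL. Compounds 0.015–31.3 µg/mL, DMSO <1.25%.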

Candida albicans [10] = assay: Antifungal activity against Candida albicans ATCC 10231 after 48 hrs by broth dilution method; type: functional; settings: ATCC 10231, 48 h
Candida albicans [11] = assay: Antifungal activity against Candida albicans ATCC 64124 after 48 hrs by broth dilution method; type: functional; settings: Candida albicans, ATCC 64124, 48 h; summary of the method: as §1
BEAS-2B = assay: Cytotoxicity against human BEAS2B cells at 7.8 ug/mL after 24 hrs by resazurin-based fluorescence assay; type: cell-based; summary of the method: as §2
Aspergillus terreus = assay: Antifungal activity against Aspergillus terreus ATCC MYA-3633 after 48 hrs by broth dilution method; type: functional; settings: Aspergillus terreus, ATCC MYA-3633, 48 h
Summary of the method: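 Molds tested per CLSI M38-A2. Spores were harvested from sporulating PDA cultures by filtering through glass wool and counted on a hemocytometer. Serial dilutions (0.03–31.3 µg/mL) were made in RPMI 1640 buffered to pH 7.0 with 0.165 M MOPS, final inoculum 5 × 10^5 CFU/mL.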

Candida parapsilosis [12] = assay: Antifungal activity against Candida parapsilosis ATCC 22019 after 48 hrs in the presence of 10% FBS by broth dilution method; type: functional; settings: Lodderomyces parapsilosis, ATCC 22019, 48 h
[13] = Aqueous solubility of the compound; type: physicochemical; settings: buffer
Candida albicans [14] = assay: Antibiofilm activity against voriconazole resistant Candida albicans ATCC 64124 sessile cells incubated for 24 hrs by XTT reduction assay; type: functional; settings: ATCC 64124, 24 h
Summary of the method: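 Strain B grown overnight in YPD broth at 35 °C, diluted to OD600 0.1 (~10^6 CFU/mL), then grown statically for 24 h at 37 °C to form biofilm. Washed with PBS, then drug in RPMI 1640 at 0.12–62.5 µg/mL for 24 h at 37 °C. Read-out: XTT 0.5 mg/mL with menadione 1 µM, 2 h, A490. SMIC50/SMIC80 are 50%/80% decreases versus drug-free biofilm. Duplicate.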

A549 [15] = assay: Cytotoxicity against human A549 cells up to 7.8 ug/mL after 24 hrs by resazurin based fluorescence assay; type: cell-based; settings: a549, 24 h; summary of the method: as §2
[16] = Solubility of the compound in DMSO; type: physicochemical
Candida albicans [17] = assay: Fungicidal activity against Candida albicans ATCC 10231 at 4 times MIC incubated for 24 hrs by time kill assay; type: functional
Summary of the method: (§3)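 Overnight YPD cultures were diluted in RPMI 1640 to OD600 0.12–0.13; initial inoculum 1–4 × 10^5 CFU/mL. […] Shaken at 200 rpm, 35 °C, for 24 h, sampling at 0, 3, 6, 9, 12 and 24 h. Serial dilutions were plated on PDA and CFU counted; detection limit 100 CFU/mL; duplicate.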

Candida albicans [18] = assay: Inhibition of 14alpha-demethylase in Candida albicans ATCC 10231 assessed as lanosterol levels at […] by GC-MS analysis; set-up: scale not given: the % may be the effect or the level left
Candida albicans [19] = assay: Antifungal activity against Candida albicans ATCC 10231 at 3.9 ug/mL incubated for 1 hr by propidium iodide staining-based fluorescence microscopic method; type: functional
Summary of the method: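 C. albicans ATCC 10231 from an overnight YPD culture (35 °C, 200 rpm) was transferred into RPMI 1640 and exposed to drug. Membrane integrity was assessed by uptake of propidium iodide under fluorescence microscopy.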

Candida albicans [20] = assay: Inhibition of 14alpha-demethylase in Candida albicans ATCC 10231 assessed as total sterol levels at […] by GC-MS analysis; set-up: scale not given: the % may be the effect or the level left
Candida albicans [21] = assay: Inhibition of 14alpha-demethylase in Candida albicans ATCC 10231 assessed as eburicol levels at […] by GC-MS analysis; set-up: scale not given: the % may be the effect or the level left
Candida albicans [22] = assay: Antifungal activity against Candida albicans ATCC 10231 after 48 hrs in the presence of 10% FBS by broth dilution method; type: functional; settings: ATCC 10231, 48 h
Candida albicans [23] = assay: Inhibition of 14alpha-demethylase in Candida albicans ATCC 10231 assessed as 14alpha-methyl ergosta-8,24(28)-dien-3beta,6alpha-diol levels at […] by GC-MS analysis; set-up: scale not given: the % may be the effect or the level left
Aspergillus nidulans [24] = assay: Antifungal activity against Aspergillus nidulans ATCC 38163 after 48 hrs in the presence of 10% FBS by broth dilution method; type: functional; settings: ATCC 38163, 48 h
Candida parapsilosis [25] = assay: Fungistatic activity against Candida parapsilosis ATCC 22019 up to 8 times MIC incubated for 24 hrs by time kill assay; type: functional; summary of the method: as §3
Candida albicans [26] = assay: Inhibition of 14alpha-demethylase in Candida albicans ATCC 10231 assessed as ergosterol levels at […] by GC-MS analysis; set-up: scale not given: the % may be the effect or the level left
[27] = Cytotoxicity against human A549 cells assessed as cell survival at 7.8 ug/mL after 24 hrs by resazurin-based fluorescence assay; settings: read-out: Survival
Summary of the method: (§4)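 Cells were grown in DMEM with 10% FBS and 1% Pen/Strep at 37 °C, 5% CO2. HEK-293 was seeded at 10000 cells/well; A549 and BEAS-2B at 3000 cells/well. After 16 h, cells were exposed for 24 h to final 0.13–31 µg/mL in 0.1–0.4% DMSO, then given resazurin for 6–10 h. Read at ex 560/em 590. […] Run in duplicate.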

[28] = Cytotoxicity against HEK293 cells assessed as cell survival at 7.8 ug/mL after 24 hrs by resazurin-based fluorescence assay; settings: human, read-out: Survival; summary of the method: as §4
[29] = Cytotoxicity against human BEAS2B cells assessed as cell survival at 7.8 ug/mL after 24 hrs by resazurin-based fluorescence assay; settings: BEAS-2B cells, read-out: Survival; summary of the method: as §4
Candida albicans [30] = assay: Ratio of MIC80 for voriconazole resistant Candida albicans ATCC 64124 sessile cells to MIC for voriconazole resistant Candida albicans ATCC 64124; type: functional
Nakaseomyces glabratus [31] = assay: Fungicidal activity against Candida glabrata ATCC 2001 at 4 times MIC incubated for 24 hrs by time kill assay; type: functional; settings: CBS 138; summary of the method: as §3

Compound | MIC (Candida albicans [1]) | MIC (Aspergillus nidulans [2]) | MIC (Candida albicans [3]) | Activity (HEK293) | MIC (Candida albicans [4]) | MIC (Candida albicans [5]) | MIC (Candida albicans [6]) | MIC (Aspergillus flavus) | MIC (Nakaseomyces glabratus [7]) | MIC (Candida parapsilosis [9]) | MIC (Pichia kudriavzevii) | MIC (Candida albicans [10]) | MIC (Candida albicans [11]) | Activity (BEAS-2B) | MIC (Aspergillus terreus) | MIC (Candida parapsilosis [12]) | solubility [13] | MIC50 (Candida albicans [14]) | MIC80 (Candida albicans [14]) | solubility [16] | further results
CCCCCCCCN1CCN(CC(O)(Cn2cncn2)c2ccc(F)cc2F)CC1 (configuration not stated) | > 71.9 µM | 9 µM (≈ 3.92 µg/mL) | 35.8 µM (≈ 15.6 µg/mL) | Toxic | 2.2 to 71.9 µM (≈ 0.958 to 31.3 µg/mL) | 71.9 µM (≈ 31.3 µg/mL) | 71.9 µM (≈ 31.3 µg/mL) | 4.5 µM (≈ 1.96 µg/mL) | 35.8 µM (≈ 15.6 µg/mL) | 0.1 µM (≈ 0.0436 µg/mL) | 17.9 µM (≈ 7.8 µg/mL) | 9 µM (≈ 3.92 µg/mL) | 71.9 µM (≈ 31.3 µg/mL) | Toxic | 9 µM (≈ 3.92 µg/mL) | – | – | – | – | – | Activity (A549 [8]): Non-Toxic
CCCCCCCCCCN1CCN(CC(O)(Cn2cncn2)c2ccc(F)cc2F)CC1 (configuration not stated) | 16.8 µM (≈ 7.79 µg/mL) | 2.1 µM (≈ 0.974 µg/mL) | 8.4 µM (≈ 3.89 µg/mL) | Toxic | 8.4 µM (≈ 3.89 µg/mL) | 16.8 µM (≈ 7.79 µg/mL) | – | 0.5 µM (≈ 0.232 µg/mL) | > 67.5 µM | 0.03 µM (≈ 0.0139 µg/mL) | 4.2 µM (≈ 1.95 µg/mL) | 2.1 µM (≈ 0.974 µg/mL) | 8.4 µM (≈ 3.89 µg/mL) | Toxic | 2.1 µM (≈ 0.974 µg/mL) | 0.06 µg/mL | Soluble | 15.6 µg/mL (≈ 33.6 µM) | 62.5 µg/mL (≈ 135 µM) | Soluble | Activity (A549 [15]): Non-Toxic; Activity (Candida albicans [17]): Active; Activity (Candida albicans [18]): 33.4%; Activity (Candida albicans [19]): inactive; Activity (Candida albicans [20]): 2.8 to 14.4%; Activity (Candida albicans [21]): 1.25%; MIC (Candida albicans [22]): 0.975 µg/mL; Activity (Candida albicans [23]): 15.4%; MIC (Aspergillus nidulans [24]): 0.975 µg/mL; Activity (Candida parapsilosis [25]): Active; Activity (Candida albicans [26]): 30.1%
CCCCCCCCCCCCN1CCN(CC(O)(Cn2cncn2)c2ccc(F)cc2F)CC1 (configuration not stated) | 15.9 µM (≈ 7.82 µg/mL) | 7.9 µM (≈ 3.88 µg/mL) | 7.9 µM (≈ 3.88 µg/mL) | – | 31.7 µM (≈ 15.6 µg/mL) | 15.9 µM (≈ 7.82 µg/mL) | 7.9 µM (≈ 3.88 µg/mL) | 3.9 µM (≈ 1.92 µg/mL) | 2 µM (≈ 0.983 µg/mL) | 0.03 µM (≈ 0.0148 µg/mL) | 0.98 µM (≈ 0.482 µg/mL) | 3.9 µM (≈ 1.92 µg/mL) | 15.9 µM (≈ 7.82 µg/mL) | – | 7.9 µM (≈ 3.88 µg/mL) | 0.06 µg/mL | Soluble | 7.8 µg/mL (≈ 15.9 µM) | 15.6 µg/mL (≈ 31.7 µM) | Soluble | viability at 24 h, 7.8 ug/mL [27]: < 40%; viability at 24 h, 7.8 ug/mL [28]: < 40%; viability at 24 h, 7.8 ug/mL [29]: < 40%; MIC (Candida albicans [22]): 1.95 µg/mL; Ratio (Candida albicans [30]): 1 - 2; MIC (Aspergillus nidulans [24]): 3.9 µg/mL; Activity (Candida parapsilosis [25]): Active; Activity (Nakaseomyces glabratus [31]): Active
